This note sets out measurements from ChEMBL document CHEMBL1142487, “Design, synthesis, and structure-activity relationship of novel opioid kappa-agonists” (Bioorg Med Chem, 2008).

Calls of active or inactive are those of the source. No cut-off for these calls is given here.

In general, ED50 refers to the midpoint of the dose-response relation. The term inhibition denotes the relative decrease from the control value, in per cent. By IC50 is commonly meant the concentration that gives 50% inhibition. By inhibition in vivo is commonly meant the share of the control response that was lost under treatment.

For assay [1], the system named is Mus musculus. The assay can be described thus: Antinociceptive activity in sc dosed mouse assessed as inhibition of acetic acid-induced writhing administered 15 mins before acetic acid challenge. Format: functional. In outline: (§1)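 Male mice (5 weeks old) received test compound sc into the rostral back or po, 15 min before ip 0.6% aqueous acetic acid (0.1 mL/10 g). Writhes were counted over 10 min, starting 10 min after the acid. […] The po/sc ED50 ratio was calculated.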

Assay [2] has as its target Kappa-type opioid receptor (Mus musculus) (UniProt P33534). Put plainly: Agonist activity at kappa opioid receptor in ddy mouse vas deferens assessed as inhibition of electric stimulation-induced contraction at 1 uM. Format: functional, tissue-based.
Assay [3] deals with Mus musculus. The assay can be described thus: Inhibition of acetic acid-induced writhing in sc dosed mouse up to 180 mins administered 15 mins before acetic acid challenge. The class given is functional, organism-based. A general note: In writhing tests, fewer writhes than in controls are read as antinociception.
The test system of assay [4] is Mus musculus. Put plainly: Antinociceptive activity in sc dosed delta opioid receptor antagonist […] treated mouse assessed as inhibition of acetic acid-induced writhing administered 15 mins before acetic acid challenge. Format: functional, organism-based.
Assay [5] deals with Mus musculus. The assay can be described thus: Antinociceptive activity in po dosed mouse assessed as inhibition of acetic acid-induced writhing administered 15 mins before acetic acid challenge. Format: functional. In outline: as §1
For assay [6], the system named is Mus musculus. The assay can be described thus: Antinociceptive activity in sc dosed kappa opioid receptor antagonist nor-BNI treated mouse assessed as inhibition of acetic acid-induced writhing administered 15 mins before acetic acid challenge. Format: functional, organism-based.
Assay [7] concerns Mus musculus. The assay can be described thus: Antinociceptive activity in sc dosed mu opioid receptor antagonist naloxone treated mouse assessed as inhibition of acetic acid-induced writhing administered 15 mins before acetic acid challenge. The class given is functional, organism-based.
The target in assay [8] is Kappa-type opioid receptor (Mus musculus, UniProt P33534). The assay can be described thus: Agonist activity at kappa opioid receptor in ddy mouse vas deferens assessed as inhibition of electric stimulation-induced contraction. Format: functional, tissue-based.
Assay [9] deals with Delta-type opioid receptor (Mus musculus) (UniProt P32300). Put plainly: Equilibrium constant, ratio of IC50 for delta opioid receptor in ddy mouse vas deferens in presence of 10 nM Naltrindole to IC50 for delta opioid receptor in ddy mouse vas deferens. In outline:
(§2)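 Electrically stimulated ddY mouse vas deferens was held in Krebs-Henseleit at 37 °C under 95% O2/5% CO2. Tissue was preincubated 20 min with antagonist before the test agonist: naloxone 30 nM (μ), NTI 10 nM (δ), or nor-BNI 10 nM (κ). IC50s were compared with and without antagonist. Ke = [antagonist]/(IC50 ratio − 1).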

The target in assay [10] is Mu-type opioid receptor (Mus musculus) (UniProt P42866). Put plainly: Equilibrium constant, ratio of IC50 for mu opioid receptor in ddy mouse vas deferens in presence of 30 nM naloxone to IC50 for mu opioid receptor in ddy mouse vas deferens. In outline:
as §2

In assay [11] the test system is Mus musculus. The assay can be described thus: Antinociceptive activity in mouse assessed as inhibition of acetic acid-induced writhing at 10 mg/kg, sc administered 15 mins before acetic acid challenge. The class given is functional. Conditions: route subcutaneous. In short, it runs like this: as §1
The target of assay [12] is Kappa-type opioid receptor (Mus musculus) (UniProt P33534). The assay can be described thus: Equilibrium constant, ratio of IC50 for kappa opioid receptor in ddy mouse vas deferens in presence of 10 nM nor-BNI to IC50 for kappa opioid receptor in ddy mouse vas deferens. In short, it runs like this:
as §2

Assay [13] deals with Mus musculus. Put plainly: Ratio of ED50 for acetic acid-induced writhing in po dosed mouse to ED50 for acetic acid-induced writhing in sc dosed mouse. Format: functional. In short, it runs like this: as §1

For the compound `CCCCCCS[C@@H]1CC[C@@]2(O)[C@H]3Cc4ccc(O)c5c4[C@@]2(CCN3CC2CC2)[C@H]1O5`, the ED50 in the assay with Mus musculus [1] amounted to 15.8 mg/kg. Further, in [2], the inhibition worked out at 38%.
In the case of `CN(C(=O)/C=C/c1ccoc1)[C@@H]1CC[C@@]2(O)[C@H]3Cc4ccc(O)c5c4[C@@]2(CCN3CC2CC2)[C@H]1O5.Cl` [NALFURAFINE HYDROCHLORIDE], the outcome in the assay with Mus musculus [3], in the assay on Mus musculus [4] and in the assay on Mus musculus [7] was Active. Further, the ED50 in the assay with Mus musculus [5] was 0.032 mg/kg. Further, in the assay on Mus musculus [6], the result was inactive.
Turning to `CCCCCC(=O)N[C@@H]1CC[C@@]2(O)[C@H]3Cc4ccc(O)c5c4[C@@]2(CCN3CC2CC2)[C@H]1O5`, in assay [8], the 50% inhibitory concentration (IC50) was determined as 25 nM. Further, the values for the Ke in [9], in assay [10] and in assay [12] were 2.3 nM, 4.4 nM and 0.26 nM, respectively. Moreover, the inhibition in vivo at 10 mg/kg in the assay with Mus musculus [11] came out at 25%.
Regarding `CN(C(=O)/C=C/C1CCCCC1)[C@@H]1CC[C@@]2(O)[C@H]3Cc4ccc(O)c5c4[C@@]2(CCN3CC2CC2)[C@H]1O5`, the outcome in the assay on Mus musculus [3] was Active. The “Ratio ED50” value in the assay on Mus musculus [13] is recorded as 17. The ED50 with Mus musculus [1] is 0.004 mg/kg; in the assay on Mus musculus [5] it was 0.071 mg/kg. In addition, in assay [8], the IC50 turned out to be 0.457 nM. Also, the Ke in assay [9] amounted to 143 nM; in [10], 5710 nM; in [12] it was 1.08 nM.
